# Xi reactivation: reactivates the inactive X chromosome in mouse fibroblasts; XiGFP mouse fibroblasts, % GFP-positive cells imaging, 3 d; cells co-treated with 5-aza-dC sensitizer; scaled so ellipticine positive control = 100%; 0.055% of 360,000 active; AID 743238; activation, % at 7.58 µM;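 active means mean normalized replicate activation at least 10% and every replicate at or above 10%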;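 further: 0% = median of on-plate neutral control wells and 100% = ellipticine 6 µM median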
#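 Assay system: SV40-immortalized XiGFP fibroblast cells, line 68-5-11; buffer or medium: DMEM plus 5-aza-dC sensitizer; compound: one concentration, pinned; timing: compounds 3 days, fix/stain 15 min at room temperature; benchmarks: positive control ellipticine, 6 µM final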
# Rpn11 block: inhibitors of human proteasome Rpn11 | 0.59% of 360,000 active | AID 588493 | inhibition, % at 20 µM | O00487 | human 26S proteasome, Ub4-pepOG fluorescence polarization; 20S core pre-blocked with epoxomicin;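 active means inhibition at 20 µM, scaled to each plate's controls, above about 33%, limit read from the data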
# Target sequence (O00487 whole entry, looked up): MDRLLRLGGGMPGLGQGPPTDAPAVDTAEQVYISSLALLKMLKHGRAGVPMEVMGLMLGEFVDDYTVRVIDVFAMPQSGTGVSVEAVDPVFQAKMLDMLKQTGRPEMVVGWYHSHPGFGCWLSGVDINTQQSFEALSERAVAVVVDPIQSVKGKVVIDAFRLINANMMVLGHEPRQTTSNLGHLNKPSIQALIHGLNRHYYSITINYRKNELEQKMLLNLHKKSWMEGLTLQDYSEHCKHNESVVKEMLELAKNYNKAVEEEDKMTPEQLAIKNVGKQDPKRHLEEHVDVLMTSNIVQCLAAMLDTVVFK
# Rin1 Abl inh: human Rin1-Abl interaction inhibition; TR-FRET Rin1/Abl binding, biochemical; P00519+Q13671; AID 588664; inhibition, % at 7.35 µM; 0.4% of 360,000 active; in the data active means inhibition above about 5%, passing the limit was not always enough
# NadD block: NadD (S. aureus) enzyme inhibition; purified NadD enzyme, colorimetric absorbance read-out; inhibition, % at 20 µM; 0.78% of 360,000 active; AID 602399; in the data active means inhibition above about 26%
# ABHD5-PLIN5 inh: inhibitors of human ABHD5-perilipin-5 interaction | Q00G26+Q8WTS1 | Split G. princeps luciferase complementation, luminescence, 4 h | inhibition, % at 4 µM | 0.78% of 360,000 active | AID 602281;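 active means inhibition above the mean inhibition across every tested compound plus 3 SD, cut at about 22% in these data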;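 further: 0% = DMSO only wells and the 100% control is not disclosed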
# Rpn11 inh conf: confirmation of human proteasome Rpn11 inhibitors. shares compounds with Rpn11 block. purified human 26S proteasome, Ub4-pepOG fluorescence polarization; proteasome pretreated with epoxomicin. inhibition, % at 20 µM. 29% of 1,900 active
# MMP-2 counter: counter-screen for RPN11 inhibitors: inhibition of human MMP-2 | shares compounds with Rpn11 block | recombinant MMP-2, FRET peptide cleavage fluorescence | inhibition, % at 20 µM | 4% of 1,900 active | AID 602330;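 further: human MMP-2 activated beforehand with APMA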
# Thrombin FP: thrombin (bovine) inhibition counter-screen. 13% of 1,900 active. inhibition, % at 20 µM. bovine thrombin cleavage of Ub4-pepOG, fluorescence polarization. shares compounds with Rpn11 block. AID 602333;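 active means mean inhibition at least 40% at 20 µM, or signal 3 deviations below plate average, so some actives read negative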;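 further: plate controls were thrombin with DMSO for no effect and buffer wells lacking thrombin for full effect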
# * marks the source's active call; other numbers are inactive results; · = no result shown; ! = not active in a repeat. Sampled rows, rich in hits. Any-hit rate of the full collection: about 1.9%. Unless noted, no stated cut-off is given here; in the data, active means inhibition above about 40%; inactive means the rest.
SMILES,Xi reactivation,Rpn11 block,Rin1 Abl inh,NadD block,ABHD5-PLIN5 inh,Rpn11 inh conf,MMP-2 counter,Thrombin FP
O=[N+]([O-])c1ccc(O)c(N=Cc2sc3ccccc3c2O)c1,0,109*,-4,8,-5,42*,26,-3
CCCNC(=O)N1CC2(C1)CN(C(=O)CCC)[C@@H](CO)c1[nH]c3cc(OC)ccc3c12,0,·,·,·,·,·,·,·
C[C@@H]1CCCCO[C@@H](CN(C)Cc2ccc(C(=O)Nc3ccccc3N)cc2)[C@@H](C)CN([C@H](C)CO)C(=O)c2cc(N(C)C)ccc2O1,1,·,·,·,·,·,·,·
CCC(C)(C(=O)Nc1ccc2c(c1)OCCO2)N(C(C)=O)c1ccc(C(N)=O)cc1 (stereo not drawn),·,51*,-1,-2,4,0,-28,2
Cc1nnn(-c2nonc2N)c1C(=O)NNC(=O)c1ccc(Cl)c(Cl)c1,0,53*,-1,3,-4,0,0,4
CCOC(=O)COc1ccc2nsnc2c1,·,-2,0,3,-1,·,·,·
Cc1ccc(-n2nnc3c(=O)n(CC(=O)NCc4ccccc4)cnc32)cc1,0,43*,3,2,-4,49*,26,-19
Clc1cccc(-c2ccc(C3Nc4cccc5cccc(c45)N3)o2)c1,·,-19,1,52*,11,·,·,·
CCCSc1nc2c(c(=O)[nH]c(=O)n2C)n1Cc1ccccc1,0,-10,0,1,-5,·,·,·
COCCNC(=O)C[C@H]1CC[C@@H]2[C@@H](COc3ccc(NC(=O)Cc4ccccc4)cc3C(=O)N2C)O1,0,·,·,·,·,·,·,·
O=C1NC[C@H](Cc2ccc(O)cc2)N(C[C@H]2CCCN2C[C@H](Cc2ccc(O)cc2)N2C[C@H](Cc3ccc(O)cc3)N(CCc3ccccc3)C(=O)C2=O)C1=O,0,-2,3,9,7,·,·,·
CN(C)S(=O)(=O)c1cccc(NC(=O)COC(=O)c2ccc3ccccc3n2)c1,0,-5,-1,1,9,·,·,·
CCCC#Cc1ccc([C@H]2[C@H](CO)N3C(=O)CN(C(=O)c4cccc(F)c4)C[C@@H]23)cc1,0,·,·,·,·,·,·,·
Cc1ccc(N(C(=O)c2csnn2)C(C(=O)NC2CCCCC2)c2ccccn2)cc1 (stereo not drawn),0,0,-5,3,-6,·,·,·
CCNC(=O)C[C@@H]1CC[C@@H]2[C@H](COC[C@@H](O)CN2Cc2ccc(Cl)c(Cl)c2)O1,0,·,·,·,·,·,·,·
COC(=O)c1ccc(C)c(NC(=O)CSc2sc3c(O)cc(=O)[nH]c3c2C#N)c1,0,44*,0,11,-9,24,24,-5
COc1ccccc1-c1cn(CC[C@@H]2CC[C@H](NC(=O)C3CCCC3)[C@@H](CO)O2)nn1,0,·,·,·,·,·,·,·
CCCC[C@@H]1Cc2[nH][nH]c(=O)c2[C@H](c2ccc3ccccc3c2)O1,0,·,·,11,17,·,·,·
CS(=O)(=O)Nc1ccc2c(c1)[C@H]1C[C@H](CC(=O)N3CCc4ccccc4C3)O[C@H](CO)[C@H]1O2,0,·,·,·,·,·,·,·
Cc1ccccc1NC(=O)Cn1nnc(S(=O)(=O)c2ccc(C(C)(C)C)cc2)c1N,0,55*,-3,13,-7,31,-17,-6
CCCCC(CC)CNC(=O)C(=O)c1ccccc1NC(C)=O (stereo not drawn),0,41*,-1,0,-1,-12,-49,-21
FC(F)(F)CN1CC2C(c3ccc(Br)cc3)C(C1)N2CC(F)(F)F (stereo not drawn),0,·,·,·,·,·,·,·
CCN=c1scc(-c2ccc3c(c2)NC(=O)CO3)n1N=C1CCCC1,0,44*!,0,4,4,18,-37,20
CCN(CC)c1ccc(/C=C(\C#N)C(N)=O)cc1,0,57*,-9,0,-2,29,-78,25
CN(C)CCCNc1ccc(-c2n[nH]c(=O)c3ccccc23)cc1[N+](=O)[O-],0,56*,-14,14,4,8,-11,-16
SMILES,Xi reactivation,Rpn11 block,Rin1 Abl inh,NadD block,ABHD5-PLIN5 inh,Rpn11 inh conf,MMP-2 counter,Thrombin FP
C[C@H]1CN([C@@H](C)CO)C(=O)c2cc(NC(=O)c3ccncc3)ccc2O[C@@H]1CN(C)S(=O)(=O)c1ccc(Cl)cc1,6,·,·,·,·,·,·,·
Oc1ccccc1N=Nc1nc(-c2ccccc2)c(-c2ccccc2)[nH]1,·,54*,1,35*,12,23,10,20
CN(C)S(=O)(=O)c1cccc(NC(=O)c2cc3c(=O)n4ccccc4nc3s2)c1,0,85*,-3,2,5,0,9,-2
COc1ccc(-c2ccc(NC(=O)c3ccc(Br)o3)cc2)nn1,0,77*,-3,8,-1,13,16,-21
CC(C)C(c1nnnn1Cc1ccco1)N1CCC(C(N)=O)CC1 (stereo not drawn),·,142*,0,-4,6,15,-33,8
COc1cc(-c2cc(-c3ccc(F)cc3)nc(N)c2C#N)ccc1O,0,97*,2,-6,1,0,-12,-7
O=C(N/N=C/c1sc(=O)n(Cc2ccc(Br)cc2)c1Cl)c1ccco1,0,148*,4,14,0,-24,48*,38
COc1ccc(N=C2S/C(=C\c3ccc(C)s3)C(=O)N2CC(C)C)cc1,·,100*,-4,2,1,-3,-3,3
c1cc(CNCCCN2CCOCC2)ccn1,·,8,-2,-3,-3,·,·,·
C=CCn1c(SCC(=O)Nc2ccccc2CC)nnc1-c1ccncc1,·,-10,-2,-11,-3,·,·,·
O=C1CSC(=S)N1N=Cc1ccc2c(c1)OCO2,0,26,4,6,-25,·,·,·
CC(=O)Nc1ccc2c(c1)CC(=O)N(C)C[C@H](C)[C@H](CN(C)C(C)=O)O2,0,·,·,·,·,·,·,·
N/C(=N\c1nc2c(c(=O)[nH]1)CCC2)Nc1cccc2ccccc12,·,36*,2,6,-6,47*,-6,6
Cc1cc(C)c2c(N)c3cccc(C)c3nc2n1,1,67*,-7,5,6,54*,-29,8
CN(C)CC(=O)Nc1ccc2c(c1)[C@@H]1C[C@H](CC(=O)NCc3ccc4c(c3)OCO4)O[C@@H](CO)[C@@H]1O2,0,·,·,·,·,·,·,·
CCN1C(=O)/C(=C2/Sc3ccccc3N2CC)S/C1=N\c1ncn[nH]1,0,72*,-10,12,2,162*,-70,104*

# Assay outcomes deposited in PubChem BioAssay by several laboratories.
